According to ChEMBL document CHEMBL1155655 (2000):
Converted amounts (≈) assume the structure as drawn. The source made the active and inactive calls. The calls are words filed in the database; no cut-off is given here.

What was measured:
Leishmania donovani [1] = test: Antileishmanial activity against extracellular Leishmania donovani LV9 infected in C57BL/10ScSn mouse bone marrow-derived macrophages; assay type: functional; conditions: LV9, read-out: ED50
Leishmania enriettii = test: Antileishmanial activity against promastigotes of Leishmania enriettii infected in C57BL/10ScSn mouse bone marrow-derived macrophages; assay type: functional; conditions: read-out: ED50
[2] = Cytotoxicity against C57BL/10ScSn mouse bone marrow-derived macrophages; assay type: cell-based, Macrophage
Leishmania donovani [3] = test: Antileishmanial activity against intracellular Leishmania donovani LV9 infected in C57BL/10ScSn mouse bone marrow-derived macrophages; assay type: functional; conditions: LV9, read-out: ED50
Leishmania infantum = test: Antileishmanial activity against promastigotes of Leishmania infantum D.SCH infected in C57BL/10ScSn mouse bone marrow-derived macrophages; assay type: functional, organism-based
Procedure, shortened: (§1)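 Promastigotes of L. donovani LV9, L. infantum D.SCH (isolated 1995 from an infant visceral leishmaniasis case), L. enriettii and L. major LV39, grown at 25 °C, 5% CO2, humidified, and passaged every 3-4 days. Stocks were kept by animal passage (not L. infantum) and cryopreserved in liquid nitrogen.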

Leishmania major = test: Antileishmanial activity against promastigotes of Leishmania major LV39 infected in C57BL/10ScSn mouse bone marrow-derived macrophages; assay type: functional, organism-based
Procedure, shortened: as §1

MCF7 = test: Cytotoxicity against human MCF7 cells; assay type: functional, cell-based
A549 = test: Cytotoxicity against human A549 cells; assay type: functional, cell-based
SK-MEL-30 = test: Cytotoxicity against human SK-MEL-30 cells; assay type: functional, cell-based
KB = test: Cytotoxicity against human KB cells; assay type: functional, cell-based
Toxicity in brine shrimp = assay type: organism-based; conditions: artemia, in vivo

Row | SMILES | EC50 (MCF7; mcf7) [µg/mL] | EC50 (A549; a549) [µg/mL] | EC50 (SK-MEL-30; sk-mel-30) [µg/mL] | EC50 (KB; kb) [µg/mL] | EC50 (MCF7; Homo sapiens, MCF7) [µg/mL] | EC50 (A549; Homo sapiens, A549) [µg/mL] | EC50 (SK-MEL-30; Homo sapiens, SK-MEL-30) [µg/mL] | EC50 (KB; Homo sapiens, KB) [µg/mL] | further results
1 | C=C[C@]1(C)CC[C@]2(C)[C@@H](C1)C(=O)[C@@H](O)[C@@H]1[C@]3(C)CCC[C@@]12OC3=O | – | – | – | – | – | – | – | – | EC50 (Leishmania donovani [1]): 10.3 µg/mL (≈ 31 µM); EC50 (Leishmania enriettii): > 50 µg/mL; CC50 [2]: 19.5 µg/mL (≈ 58.7 µM); EC50 (Leishmania donovani [3]): 37.2 µg/mL (≈ 112 µM); Activity (Leishmania infantum): inactive; Activity (Leishmania major): inactive
2 | C/C=C\C(=O)O[C@@H]1[C@@H](O)[C@H]2O[C@@H]3C=C(C)CC[C@]3(C)[C@]1(C)[C@]21CO1 [8-DIHYDROTRICHOTHECINOL A] | 0.11 (≈ 0.329 µM) | 0.11 (≈ 0.329 µM) | 0.11 (≈ 0.329 µM) | 0.1 (≈ 0.299 µM) | – | – | – | – | –
3 | CC(=O)OC[C@]12O[C@]34C=C(C)C(=O)C[C@]3(C)[C@@]1(C)[C@H](O)C[C@H]2O4 [13-ACETOXYLOUKACINOL A] | – | – | – | – | 15.9 (≈ 49.3 µM) | 26.6 (≈ 82.5 µM) | 18 (≈ 55.8 µM) | 13.6 (≈ 42.2 µM) | –
4 | CC1=C[C@]23O[C@@H]4C[C@@H](O)[C@](C)([C@@]2(C)CC1=O)[C@]4(CO)O3 [LOUKACINOL A] | – | – | – | – | 15.8 (≈ 56.4 µM) | 21.4 (≈ 76.3 µM) | 16.4 (≈ 58.5 µM) | 13.9 (≈ 49.6 µM) | –
5 | CC1=C[C@]23O[C@@H]4CC[C@](C)([C@@]2(C)CC1=O)[C@]4(CO)O3 [LOUKACINOL B] | – | – | – | – | 13.3 (≈ 50.3 µM) | 15.2 (≈ 57.5 µM) | 13.6 (≈ 51.5 µM) | 11.8 (≈ 44.6 µM) | –
6 | C/C=C\C(=O)O[C@@H]1[C@@H](O)[C@H]2O[C@@H]3C=C(C)C(=O)C[C@]3(C)[C@]1(C)[C@]21CO1 [TRICHOTHECINOL A] | 0.014 (≈ 0.0402 µM) | 0.021 (≈ 0.0603 µM) | 0.013 (≈ 0.0373 µM) | 0.014 (≈ 0.0402 µM) | – | – | – | – | LC50 (Toxicity in brine shrimp): 0.52 µg/mL (≈ 1.49 µM)
7 | C/C=C\C(=O)O[C@@H]1C[C@H]2O[C@@H]3C=C(C)C(=O)C[C@]3(C)[C@]1(C)[C@]21CO1 [TRICHOTHECIN] | 19 (≈ 57.2 µM) | 16 (≈ 48.1 µM) | 14 (≈ 42.1 µM) | 35 (≈ 105 µM) | – | – | – | – | LC50 (Toxicity in brine shrimp): 2.2 µg/mL (≈ 6.62 µM)
8 | CC1=C[C@H]2O[C@@H]3C[C@@H](O)[C@](C)([C@@]2(C)CC1=O)[C@]31CO1 [TRICHOTHECOLONE] | 10.6 (≈ 40.1 µM) | 7.1 (≈ 26.9 µM) | 8.6 (≈ 32.5 µM) | 10.6 (≈ 40.1 µM) | – | – | – | – | –
